Laboratory results published in ChEMBL document CHEMBL4152257, “Discovery of novel β-carboline/acylhydrazone hybrids as potent antitumor agents and overcome drug resistance” (Eur J Med Chem, 2018).
Active and inactive are the calls of the source. No cut-off for these calls is given here.

What was measured:
MDA-MB-231 = experiment: Antiproliferative activity against human MDA-MB-231 cells at 1 uM after 48 to 72 hrs by MTT assay relative to control; format: functional
Procedure, shortened: (§1)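 Single-concentration screen in the MTT proliferation assay: log-phase cells seeded and allowed to adhere, exposed to compound at 1 µM for 48 h or 72 h, MTT added for 2-3 h, formazan dissolved in DMSO; percent inhibition versus control.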

Raji = experiment: Antiproliferative activity against human Raji cells at 1 uM after 48 to 72 hrs by MTT assay relative to control; format: functional; procedure, shortened: as §1
NCI-H460 = experiment: Antiproliferative activity against human H460 cells at 1 uM after 48 to 72 hrs by MTT assay relative to control; format: functional; procedure, shortened: as §1
MCF7 [1] = experiment: Antiproliferative activity against human MCF7 cells after 48 to 72 hrs by MTT assay; format: functional, cell-based
Procedure, shortened: (§2)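 Cells in log phase seeded and allowed to adhere, then exposed to graded compound concentrations for 48 h or 72 h; MTT added for a further 2-3 h, formazan dissolved in DMSO. IC50 taken from dose-response curves; mean ± SD of at least three independent experiments.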

A549 = experiment: Antiproliferative activity against human A549 cells after 48 to 72 hrs by MTT assay; format: functional, cell-based; procedure, shortened: as §2
[2] = Resistance index, ratio of IC50 for human A549/TR cells to IC50 for human A549 cells; format: functional
A549/TR = experiment: Antiproliferative activity against human A549/TR cells after 48 to 72 hrs by MTT assay; format: functional, cell-based; procedure, shortened: as §2
NCI/ADR-RES [3] = experiment: Antiproliferative activity against human MCF7/ADR cells after 48 to 72 hrs by MTT assay; format: functional, cell-based; procedure, shortened: as §2
[4] = Resistance index, ratio of IC50 for human MCF7/ADR cells to IC50 for human MCF7 cells; format: functional
[5] = Selectivity ratio of IC50 for HUVEC to IC50 for human A549/TR cells; format: toxicity; conditions: HUVEC versus A549/TR cells
[6] = Selectivity ratio of IC50 for HUVEC to IC50 for human A2780S cells; format: toxicity; conditions: HUVEC versus A2780S cells
MCF7 [7] = experiment: Cell cycle arrest in human MCF7 cells assessed as accumulation at S phase at 3 uM after 18 hrs by propidium iodide staining based flow cytometry (reference value: 44.80%); format: functional
MCF7 [8] = experiment: Cell cycle arrest in human MCF7 cells assessed as accumulation at G2/M phase at 3 uM after 18 hrs by propidium iodide staining based flow cytometry (reference value: 9.98%); format: functional
MCF7 [9] = experiment: Cell cycle arrest in human MCF7 cells assessed as accumulation at G0/G1 phase at 30 uM after 18 hrs by propidium iodide staining based flow cytometry (reference value: 45.22%); format: functional
MCF7 [10] = experiment: Cell cycle arrest in human MCF7 cells assessed as accumulation at S phase at 30 uM after 18 hrs by propidium iodide staining based flow cytometry (reference value: 44.80%); format: functional
MCF7 [11] = experiment: Cell cycle arrest in human MCF7 cells assessed as accumulation at G0/G1 phase at 100 uM after 18 hrs by propidium iodide staining based flow cytometry (reference value: 45.22%); format: functional
MCF7 [12] = experiment: Cell cycle arrest in human MCF7 cells assessed as accumulation at sub-G1 phase after 18 hrs by propidium iodide staining based flow cytometry; format: functional
MCF7 [13] = experiment: Induction of apoptosis in human MCF7 cells assessed as early apoptotic cells at 3 uM after 48 hrs by annexin V-FITC/PI dual staining based flow cytometry (reference value: 11%); format: functional
MCF7 [14] = experiment: Induction of apoptosis in human MCF7 cells assessed as necrotic cells at 3 uM after 48 hrs by annexin V-FITC/PI dual staining based flow cytometry (reference value: 0.16%); format: functional
MCF7 [15] = experiment: Induction of apoptosis in human MCF7 cells assessed as necrotic cells at 10 uM after 48 hrs by annexin V-FITC/PI dual staining based flow cytometry (reference value: 0.16%); format: functional
MCF7 [16] = experiment: Induction of apoptosis in human MCF7 cells assessed as early apoptotic cells at 30 uM after 48 hrs by annexin V-FITC/PI dual staining based flow cytometry (reference value: 11%); format: functional
MCF7 [17] = experiment: Induction of apoptosis in human MCF7 cells assessed as necrotic cells at 30 uM after 48 hrs by annexin V-FITC/PI dual staining based flow cytometry (reference value: 0.16%); format: functional
MCF7 [18] = experiment: Induction of apoptosis in human MCF7 cells assessed as early apoptotic cells at 100 uM after 48 hrs by annexin V-FITC/PI dual staining based flow cytometry (reference value: 11%); format: functional
MCF7 [19] = experiment: Induction of apoptosis in human MCF7 cells assessed as late apoptotic cells at 100 uM after 48 hrs by annexin V-FITC/PI dual staining based flow cytometry (reference value: 11.1%); format: functional
NCI/ADR-RES [20] = experiment: Induction of apoptosis in human MCF7/ADR cells assessed as viable cells at 3 uM after 48 hrs by annexin V-FITC/PI dual staining based flow cytometry (reference value: 89.8%); format: functional; conditions: read-out: Activity
NCI/ADR-RES [21] = experiment: Induction of apoptosis in human MCF7/ADR cells assessed as late apoptotic cells at 3 uM after 48 hrs by annexin V-FITC/PI dual staining based flow cytometry (reference value: 5.02%); format: functional
NCI/ADR-RES [22] = experiment: Induction of apoptosis in human MCF7/ADR cells assessed as necrotic cells at 3 uM after 48 hrs by annexin V-FITC/PI dual staining based flow cytometry (reference value: 2.43%); format: functional
NCI/ADR-RES [23] = experiment: Induction of apoptosis in human MCF7/ADR cells assessed as late apoptotic cells at 10 uM after 48 hrs by annexin V-FITC/PI dual staining based flow cytometry (reference value: 5.02%); format: functional
NCI/ADR-RES [24] = experiment: Induction of apoptosis in human MCF7/ADR cells assessed as necrotic cells at 10 uM after 48 hrs by annexin V-FITC/PI dual staining based flow cytometry (reference value: 2.43%); format: functional
NCI/ADR-RES [25] = experiment: Induction of apoptosis in human MCF7/ADR cells assessed as viable cells at 30 uM after 48 hrs by annexin V-FITC/PI dual staining based flow cytometry (reference value: 89.8%); format: functional; conditions: read-out: Activity
NCI/ADR-RES [26] = experiment: Induction of apoptosis in human MCF7/ADR cells assessed as late apoptotic cells at 30 uM after 48 hrs by annexin V-FITC/PI dual staining based flow cytometry (reference value: 5.02%); format: functional
NCI/ADR-RES [27] = experiment: Induction of apoptosis in human MCF7/ADR cells assessed as viable cells at 100 uM after 48 hrs by annexin V-FITC/PI dual staining based flow cytometry (reference value: 89.8%); format: functional; conditions: read-out: Activity
Mus musculus [28] = experiment: Toxicity in athymic nude Balb/C mouse xenografted with human H460 cells assessed as body weight loss at 100 mg/kg, po administered 3 times per week measured every 2 days; format: organism-based; conditions: in vivo, 48 h
Procedure, shortened: (§3)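 Nude mice, 5-to-6-week-old females, given 5 × 10^6 H460 cells sc in right flank in HBSS; at 100 mm3 tumour volume randomized, 6 per group. Vehicle; oral 100 mg/kg three times weekly; or ip 30 mg/kg once weekly. Toxicity signs and mortality observed daily; body weight measured every 2 days.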

Mus musculus [29] = experiment: Toxicity in athymic nude Balb/C mouse xenografted with human H460 cells assessed as effect on abnormal behaviour at 100 mg/kg, po administered 3 times per week measured every 2 days; format: organism-based; conditions: in vivo, 48 h; procedure, shortened: as §3

With N#Cc1ccc(COc2cccc(/C=N/NC(=O)c3cc4c(cn3)[nH]c3ccccc34)c2)cc1 the inhibition at 1 µM (MDA-MB-231) was 29.6%, the inhibition at 1 µM (Raji) was 42.7% and the inhibition at 1 µM (NCI-H460) was 51%. For the same compound, the IC50 (MCF7 [1]) was 0.93 to 1.02 µM, the IC50 (A549) was 1.37 µM and the “Ratio IC50” value [2] was 2.28. For the same compound, the IC50 (A549/TR) was 3.13 µM, the IC50 (NCI/ADR-RES [3]) was 0.982 µM and the “Ratio IC50” value [4] was 1.06. For the same compound, the selectivity ratio [5] was 28.3, the selectivity ratio [6] was 29.3 and the Activity (MCF7 [7]) was 56.12%. The Activity (MCF7 [8]) was 9.31%, the Activity (MCF7 [9]) was 38.62% and the Activity (MCF7 [10]) was 55.32%. The Activity (MCF7 [11]) was 41.83%, the Activity (MCF7 [12]) was “Active” and the Activity (MCF7 [13]) was 15.3%. The Activity (MCF7 [14]) was 0.26%, the Activity (MCF7 [15]) was 0.3% and the Activity (MCF7 [16]) was 19.4%. It also gave an Activity (MCF7 [17]) of 0.93%, an Activity (MCF7 [18]) of 13% and an Activity (MCF7 [19]) of 38.9%. The viability at 3 µM (NCI/ADR-RES [20]) was 84.3%, the Activity (NCI/ADR-RES [21]) was 7.2% and the Activity (NCI/ADR-RES [22]) was 6.04%. It also gave an Activity (NCI/ADR-RES [23]) of 19.1%, an Activity (NCI/ADR-RES [24]) of 6.4% and a viability at 30 µM (NCI/ADR-RES [25]) of 64.8%. It also gave an Activity (NCI/ADR-RES [26]) of 21.9%, a viability at 100 µM (NCI/ADR-RES [27]) of 53.5% and an Activity (Mus musculus [28]) of under 5%. The Activity (Mus musculus [29]) was “Non-Toxic”.
